Active and inactive are the calls of the source. No cut-off for these calls is given here.
Tests used:
[1] = test system: LNCaP; assay: Cytotoxicity against androgen-dependent human LNCAP cells with T877A AR mutant after 72 hrs by MTT assay; format: functional, cell-based
Procedure, shortened: (§1)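 Cells seeded at 6000–7000 per well in RPMI 1640 with 10% FBS, penicillin and streptomycin, left overnight, then exposed to a range of concentrations from DMSO stock (final DMSO 0.5%) for 72 h. MTT added for a further 2 h and formazan from viable cells read. IC50 taken from survival curves, 50% inhibition relative to 0.5% DMSO control; top concentration 150 µM.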

[2] = test system: PC-3; assay: Cytotoxicity against androgen-independent human PC3 cells after 72 hrs by MTT assay; format: functional, cell-based; conditions: for IC50: PC-3, 72 h; procedure, shortened: as §1
[3] = test system: CWR22R; assay: Cytotoxicity against human 22Rv1 cells with H874Y AR mutant after 72 hrs by MTT assay; format: functional, cell-based; conditions: 22Rv1, 72 h; procedure, shortened: as §1
[4] = Cytotoxicity against human RWPE1 cells after 72 hrs by MTT assay; format: cell-based; conditions: RWPE-1, 72 h
Procedure, shortened: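 Non-tumorigenic prostate epithelial line plated at 6000–7000 cells per well in keratinocyte serum-free medium with 0.05 mg/mL bovine pituitary extract and 5 ng/mL EGF; overnight attachment, then compounds at various concentrations in 0.5% final DMSO for 72 h. MTT 2 h, formazan read; IC50 from survival curves versus DMSO control.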

[5] = Cytotoxicity against androgen-independent human C4-2B cells with T877A mutant after 72 hrs by MTT assay; format: functional, cell-based; conditions: LNCaP C4-2B; procedure, shortened: as §1
[6] = Cytotoxicity against androgen-dependent human MDA PCa 2b cells with T877A/L701H AR mutant after 72 hrs by MTT assay; format: functional, cell-based
Procedure, shortened: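 Seeded at 6000–7000 cells per well in BRFF-HPC1 medium with 20% FBS, incubated overnight, then treated with serial concentrations diluted from DMSO stock (final DMSO 0.5%) for 72 h. Viability by MTT, 2 h with reagent, formazan measured. IC50 from survival curves as 50% inhibition versus 0.5% DMSO vehicle; maximum concentration tested 150 µM.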

Structure (SMILES)	IC50 [1]	IC50 [2]	IC50 [3]	IC50 [4]	Activity [2]	IC50 [5]	IC50 [6]
CC1=C(/C=C/C(=O)/C=C/c2cccc(C#N)c2)C(C)(C)CCC1O (centres undefined)	1.8 µM	7.2 µM	2.2 µM	1900 nM	–	–	–
COc1ccc(/C=C/C(=O)/C=C/C2=C(C)CCCC2(C)C)cc1O	9.9 µM	37.4 µM	–	–	–	–	–
CC(=O)/C=C/C1C(C)=CCCC1(C)C (stereo not drawn) [ALPHA-IONONE]	151 µM	–	–	–	inactive	–	–
CC1=C(/C=C/C(=O)/C=C/c2ccc(F)c(C(F)(F)F)c2)C(C)(C)CCC1O (centres undefined)	2.2 µM	7.3 µM	3.2 µM	–	–	7.3 µM	10 µM
COc1cccc(/C=C/C(=O)/C=C/C2=C(C)C(O)CCC2(C)C)c1 (centres undefined)	4.9 µM	6.5 µM	–	–	–	–	–
COc1ccc(/C=C/C(=O)/C=C/C2=C(C)CCCC2(C)C)cc1OC	9.5 µM	42 µM	–	–	–	–	–
CC1=C(/C=C/C(=O)/C=C/c2cc(C(F)(F)F)ccc2C(F)(F)F)C(C)(C)CCC1O (centres undefined)	3.2 µM	1.9 µM	–	–	–	–	4 µM
CC1=CCCC(C)(C)C1/C=C/C(=O)/C=C/c1cc(C(F)(F)F)ccc1F (centres undefined)	1.7 µM	3.1 µM	3.5 µM	–	–	4.7 µM	3 µM
CC1=C(/C=C/C(=O)/C=C/c2cccc(C)c2)C(C)(C)CCC1	17.8 µM	35 µM	–	–	–	–	–
CC1=C(/C=C/C(=O)/C=C/c2cccc(C(F)(F)F)c2)C(C)(C)CCC1	2.8 µM	7.7 µM	–	–	–	–	–
CC1=C(/C=C/C(=O)/C=C/c2ccc(C(F)(F)F)cc2)C(C)(C)CCC1O (centres undefined)	3 µM	10.2 µM	3.2 µM	–	–	–	9.3 µM
CC1=C(/C=C/C(=O)/C=C/c2c(F)cccc2C(F)(F)F)C(C)(C)CCC1O (centres undefined)	4.9 µM	8.8 µM	8.9 µM	–	–	–	–
CCOc1ccc(/C=C/C(=O)/C=C/C2=C(C)CCCC2(C)C)cc1OCC	8.2 µM	> 50 µM	–	–	–	–	–
CC1=C(/C=C/C(=O)/C=C/c2cccc(C(F)(F)F)c2F)C(C)(C)CCC1O (centres undefined)	1.1 µM	2.1 µM	–	–	–	–	–
CC1=C(/C=C/C(=O)/C=C/c2ccccc2)C(C)(C)CCC1O (centres undefined)	5.8 µM	15.5 µM	8 µM	–	–	1.8 µM	12.6 µM
COc1cc(/C=C/C(=O)/C=C/C2=C(C)CCCC2(C)C)ccc1O	9.5 µM	21.3 µM	–	–	–	–	–
CC1=C(/C=C/C(=O)/C=C/c2ccccc2C(F)(F)F)C(C)(C)CCC1O (centres undefined)	2.9 µM	3.7 µM	2.3 µM	–	–	–	2.9 µM
CC1=C(/C=C/C(=O)/C=C/c2ccc(C(F)(F)F)cc2)C(C)(C)CCC1	9.1 µM	12 µM	–	–	–	–	–
CC1=C(/C=C/C(=O)/C=C/c2cccc([N+](=O)[O-])c2)C(C)(C)CCC1	2.7 µM	10 µM	–	–	–	–	–
CC1=C(/C=C/C(=O)/C=C/c2cccc([N+](=O)[O-])c2)C(C)(C)CCC1O (centres undefined)	2 µM	5.8 µM	1.9 µM	1900 nM	–	–	6 µM
CC1=C(/C=C/C(=O)/C=C/c2cccc(F)c2)C(C)(C)CCC1O (centres undefined)	4.4 µM	16 µM	5.6 µM	–	–	–	–
CC1=C(/C=C/C(=O)/C=C/c2ccc(F)cc2)C(C)(C)CCC1O (centres undefined)	3.9 µM	6.2 µM	7.5 µM	–	–	4 µM	–

Structure (SMILES)	IC50 [1]	IC50 [2]	IC50 [3]	IC50 [4]	Activity [2]	IC50 [5]	IC50 [6]
CC1=C(/C=C/C(=O)/C=C/c2cc(C(F)(F)F)ccc2F)C(C)(C)CCC1O (centres undefined)	1.7 µM	3.6 µM	2 µM	–	–	–	–
CC1=C(/C=C/C(=O)/C=C/c2ccc(C(F)(F)F)cc2F)C(C)(C)CCC1O (centres undefined)	2.6 µM	4.6 µM	3.8 µM	–	–	–	–
CC1=CCCC(C)(C)C1/C=C/C(=O)/C=C/c1cccc(C(F)(F)F)c1 (centres undefined)	1 µM	5.2 µM	2.9 µM	–	–	4.4 µM	4.4 µM
CC1=CCCC(C)(C)C1/C=C/C(=O)/C=C/c1ccc(C(F)(F)F)cc1 (centres undefined)	4.7 µM	7.9 µM	3.3 µM	–	–	5.2 µM	7 µM
CC1=C(/C=C/C(=O)/C=C/c2ccc(F)cc2)C(C)(C)CCC1	7.3 µM	25.8 µM	–	–	–	–	–
CC1=C(/C=C/C(=O)/C=C/c2ccc([N+](=O)[O-])cc2)C(C)(C)CCC1O (centres undefined)	4.2 µM	15 µM	4.1 µM	–	–	–	–
CC1=C(/C=C/C(=O)/C=C/c2ccc(O)c([N+](=O)[O-])c2)C(C)(C)CCC1	26.8 µM	> 50 µM	–	–	–	–	–
CC1=CCCC(C)(C)C1/C=C/C(=O)/C=C/c1cccc(C)c1 (centres undefined)	12.2 µM	5.9 µM	15.2 µM	–	–	6.2 µM	–
CC1=CCCC(C)(C)C1/C=C/C(=O)/C=C/c1ccccc1F (centres undefined)	1.6 µM	4.8 µM	9.4 µM	–	–	6 µM	8.3 µM
CC1=C(/C=C/C(=O)/C=C/c2cc(F)cc(C(F)(F)F)c2)C(C)(C)CCC1O (centres undefined)	1.1 µM	3 µM	2.4 µM	–	–	–	–
CC1=CCCC(C)(C)C1/C=C/C(=O)/C=C/c1ccccc1C(F)(F)F (centres undefined)	22.6 µM	19 µM	18.4 µM	–	–	11.7 µM	–
CC1=C(/C=C/C(=O)/C=C/c2cc(C(F)(F)F)cc(C(F)(F)F)c2)C(C)(C)CCC1O (centres undefined)	2.1 µM	7 µM	2.2 µM	–	–	–	3.5 µM
CC1=C(/C=C/C(=O)/C=C/c2ccccc2F)C(C)(C)CCC1	10.7 µM	22.1 µM	–	–	–	–	–
CC1=CCCC(C)(C)C1/C=C/C(=O)/C=C/c1cccc([N+](=O)[O-])c1 (centres undefined)	3.3 µM	2.9 µM	4.7 µM	–	–	4 µM	5.9 µM
CC1=C(/C=C/C(=O)/C=C/c2ccccc2F)C(C)(C)CCC1O (centres undefined)	2.9 µM	10.4 µM	3.3 µM	–	–	–	–
CCOC(OCC)c1cccc(/C=C/C(=O)/C=C/C2=C(C)C(O)CCC2(C)C)c1 (centres undefined)	1.8 µM	4.7 µM	–	–	–	–	–
CC1=C(/C=C/C(=O)/C=C/c2cccc(C)c2)C(C)(C)CCC1O (centres undefined)	4.1 µM	6.2 µM	4.4 µM	–	–	–	19 µM
CC1=C(/C=C/C(=O)/C=C/c2ccc(-c3ccccc3)cc2)C(C)(C)CCC1	14.8 µM	47.8 µM	–	–	–	–	–
CC1=C(/C=C/C(=O)/C=C/c2cccc(F)c2)C(C)(C)CCC1	12.9 µM	18.7 µM	–	–	–	–	–
CC1=C(/C=C/C(=O)/C=C/c2cc([N+](=O)[O-])ccc2Cl)C(C)(C)CCC1	4.2 µM	18.9 µM	–	–	–	–	–
CC1=C(/C=C/C(=O)/C=C/c2cc(C(F)(F)F)cc(C(F)(F)F)c2)C(C)(C)CCC1	8.7 µM	7.2 µM	–	–	–	–	–
